According to ChEMBL document CHEMBL4219235, “Novel fatty acid chain modified GLP-1 derivatives with prolonged in vivo glucose-lowering ability and balanced glucoregulatory activity” (Bioorg Med Chem, 2018):
The source made the active and inactive calls.

How the values were obtained:
Mus musculus [1] = test: Antidiabetic activity in C57BL/6 mouse assessed as reduction in blood glucose level at 25 nmol/kg, ip treated 30 mins prior to glucose challenge measured up to 90 mins by IPGTT; type: functional, organism-based
Procedure, shortened: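 Male C57BL/6 mice, 6 weeks old, fasted overnight (12 h), n = 6/group; given 25 nmol/kg or saline i.p., then i.p. glucose challenge (2.0 g/kg) 30 min later, set as 0 h. Glucose challenges were repeated at 6 h intervals to mimic three meals a day. Blood glucose was followed and AUC calculated.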

Mus musculus [2] = test: Antidiabetic activity in STZ/diet-induced obese C57BL/6 mouse assessed as reduction in cumulative food intake at 25 nmol/kg, ip administered daily for 4 weeks measured daily during compound dosing relative to control; type: functional; set-up: scale not given: the % may be the effect or the level left
Procedure, shortened: (§1)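 Male C57BL/6J DIO mice on high-fat diet were treated for 4 weeks with saline as control; LFD-fed mice (n = 6/group) were used as normal reference. Water intake, food intake and body weight were recorded daily. Terminal serum leptin and adiponectin were measured by ELISA. TC, TG, HDL, LDL, ALT and AST were measured on a clinical chemistry analyzer.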

INS1 = test: Cytoprotective activity against H2O2-induced glucolipotoxicity in rat INS-1 cells assessed as reduction in apoptosis at 10 nM after 24 hrs by Annexin-V-FITC/propidium iodide staining based flow cytometric analysis; type: functional, cell-based
Procedure, shortened: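 INS-1 cells, about 5000/well, were seeded for 24 h, then exposed to glucolipotoxic medium, 50 µM H2O2 or 1 µM STZ, plus peptide at 10 nM, for 24 h. Apoptosis was analyzed by flow cytometry; triplicate, repeated three times.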

Mus musculus [3] = test: Antidiabetic activity in STZ/diet-induced obese C57BL/6 mouse assessed as reduction in serum total triglyceride level at 25 nmol/kg, ip administered daily for 4 weeks measured post last dose; type: functional, organism-based; procedure, shortened: as §1
Mus musculus [4] = test: Hypoglycemic activity in STZ-induced diabetic Kunming mouse model assessed as time required to reduce blood glucose level of […] at 150 nmol/kg, ip administered as single dose; type: functional
Procedure, shortened: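 Non-fasted STZ-diabetic Kunming mice with free access to food and water received a single i.p. injection (25 or 150 nmol/kg) or saline; n = 6/group. Blood glucose was followed over time. Euglycemic duration was defined as time below 8.35 mmol/L, and glucose AUC0–36h was calculated.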

Mus musculus [5] = test: Antidiabetic activity in STZ-induced diabetic Kunming mouse model assessed as increase in islet beta-cell area 25 nmol/kg, ip administered once daily for 3 weeks measured post last dose by hematoxylin and eosin staining based assay; type: functional, organism-based
Procedure, shortened: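 STZ-diabetic mice were dosed 25 nmol/kg i.p. once daily; normal mice and saline-treated mice served as references. After 21 days the pancreas was fixed, sectioned at 5 µm and stained with H&E. Islet area was measured by manually tracing the islet perimeter; n = 6/group.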

Mus musculus [6] = test: Antidiabetic activity in STZ/diet-induced obese C57BL/6 mouse assessed as reduction in size of brown adipocytes at 25 nmol/kg, ip administered daily for 4 weeks measured post last dose; type: functional, organism-based
Mus musculus [7] = test: Antidiabetic activity in STZ-induced diabetic Kunming mouse model assessed as reduction in HbA1c level at 25 nmol/kg, ip administered once daily for 3 weeks measured at post last dose by Beckman coulter based method; type: functional, organism-based
Procedure, shortened: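 STZ diabetes induced with 40 mg/kg/day i.p. for 5 consecutive days after overnight fasting. Mice with fasting glucose ≥11.1 mM were grouped by matched body weight and dosed 25 nmol/kg i.p. once daily for 3 weeks; saline served as control. Fasting plasma glucose was measured every five days, and HbA1c at day 24; n = 6/group.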

Mus musculus [8] = test: Antidiabetic activity in STZ/diet-induced obese C57BL/6 mouse assessed as reduction in ratio of LDL to HDL level at 25 nmol/kg, ip administered daily for 4 weeks measured post last dose; type: functional, organism-based; procedure, shortened: as §1
Mus musculus [9] = test: Antidiabetic activity in STZ/diet-induced obese C57BL/6 mouse assessed as reduction in serum AST level at 25 nmol/kg, ip administered daily for 4 weeks measured post last dose; type: functional, organism-based; procedure, shortened: as §1
Mus musculus [10] = test: Antidiabetic activity in STZ/diet-induced obese C57BL/6 mouse assessed as reduction in serum leptin level at 25 nmol/kg, ip administered daily for 4 weeks measured post last dose; type: functional; procedure, shortened: as §1
Mus musculus [11] = test: Antidiabetic activity in STZ/diet-induced obese C57BL/6 mouse assessed as reduction in serum total cholesterol level at 25 nmol/kg, ip administered daily for 4 weeks measured post last dose; type: functional, organism-based; procedure, shortened: as §1

With `CC[C@H](C)[C@H](NC(=O)[C@H](Cc1ccccc1)NC(=O)[C@H](CCC(=O)O)NC(=O)[C@H](CCCCN)NC(=O)[C@H](C)NC(=O)[C@H](C)NC(=O)[C@H](CCC(N)=O)NC(=O)CNC(=O)[C@H](CCC(=O)O)NC(=O)[C@H](CC(C)C)NC(=O)[C@H](Cc1ccc(O)cc1)NC(=O)[C@H](CO)NC(=O)[C@H](CO)NC(=O)[C@@H](NC(=O)[C@H](CC(=O)O)NC(=O)[C@H](CO)NC(=O)[C@@H](NC(=O)[C@H](Cc1ccccc1)NC(=O)[C@@H](NC(=O)CNC(=O)[C@H](CCC(=O)O)NC(=O)CNC(=O)[C@@H](N)Cc1cnc[nH]1)[C@@H](C)O)[C@@H](C)O)C(C)C)C(=O)N[C@@H](C)C(=O)N[C@@H](Cc1c[nH]c2ccccc12)C(=O)N[C@@H](CC(C)C)C(=O)N[C@H](C(=O)N[C@@H](CCCCN)C(=O)NCC(=O)N[C@@H](CCCNC(=N)N)C(=O)N[C@@H](CSC1CC(=O)N(CCCCCCCCCCCC(=O)O)C1=O)C(N)=O)C(C)C` (some centres not stated) the Activity (Mus musculus [1]) was “inactive”, the Activity (Mus musculus [2]) was 24.9% and the Activity (INS1) was “Active”. The Activity (Mus musculus [3]) was “Active”, the Time (Mus musculus [4]) was 11.5 h and the Activity (Mus musculus [5]) was “Active”. For the same compound, the Activity (Mus musculus [6]) was “Active”, the Activity (Mus musculus [7]) was “Active” and the Activity (Mus musculus [8]) was “inactive”. The Activity (Mus musculus [9]) was “Active”, the Activity (Mus musculus [10]) was 2.5 ng/mL and the Activity (Mus musculus [11]) was “Active”.
